Compound activity: PubChem BioAssay, Sanford-Burnham Center for Chemical Genomics
HNF4A DNA FP: change in binding of human HNF4 alpha to DNA; activity change, % at 10 µM; hit rate 0.3% among 360,000; HNF4a-FITC DNA binding, fluorescence polarization, 1 h; AID 1224865; in the data active = activity change above about 30%, passing the limit was not always enough
aDG glyco act: increases alpha dystroglycan glycosylation | activation, % at 10 µM | Pro5-aDG cells, alpha-DG glycosylation AlphaScreen (IIH6); 0% Pro5, 100% B10-LARGE cell signal | hit rate 0.22% among 360,000;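 active = activation of at least 8% versus controls, or a plate z-score of at least 8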;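 also: Pro5 are CHO cells carrying HIG-tagged alpha-DG that lacks glycosylation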
CSN deneddyl inh: blocks human CSN-mediated cullin deneddylation. hit rate 0.38% among 360,000. AID 651999. Q92905. inhibition, % at 12.5 µM. Purified CSN, SCF-Nedd8-OG deneddylation, fluorescence polarization;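 active = pattern-corrected inhibition above about 35%, with an unprinted fluorescence ratio check between 0.5 and 1.5, limit read from the data, passing the limit was not always enough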
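Assay system: purified human Csn5 enzyme expressed in HEK293T cells; measure: % inhibition; also added: SCFSkp2-Nedd8OG substrate at 10 nM final; technique: fluorescence polarization; times: reaction 90 min, room temperature; medium: Tris buffer pH 7.5, NaCl, DTT, Tween-20, trehalose, ovalbumin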
NR1D1 modulator: modulators of human Rev-erb alpha DNA binding; Rev-erbα–FITC-DNA binding, fluorescence polarization, 90 min; activity, % at 10 µM; hit rate 0.79% among 370,000; AID 1259318;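 active = activity above about 14%, limit read from the data; passing the limit was not always enough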
Target sequence (P20393 whole entry, looked up): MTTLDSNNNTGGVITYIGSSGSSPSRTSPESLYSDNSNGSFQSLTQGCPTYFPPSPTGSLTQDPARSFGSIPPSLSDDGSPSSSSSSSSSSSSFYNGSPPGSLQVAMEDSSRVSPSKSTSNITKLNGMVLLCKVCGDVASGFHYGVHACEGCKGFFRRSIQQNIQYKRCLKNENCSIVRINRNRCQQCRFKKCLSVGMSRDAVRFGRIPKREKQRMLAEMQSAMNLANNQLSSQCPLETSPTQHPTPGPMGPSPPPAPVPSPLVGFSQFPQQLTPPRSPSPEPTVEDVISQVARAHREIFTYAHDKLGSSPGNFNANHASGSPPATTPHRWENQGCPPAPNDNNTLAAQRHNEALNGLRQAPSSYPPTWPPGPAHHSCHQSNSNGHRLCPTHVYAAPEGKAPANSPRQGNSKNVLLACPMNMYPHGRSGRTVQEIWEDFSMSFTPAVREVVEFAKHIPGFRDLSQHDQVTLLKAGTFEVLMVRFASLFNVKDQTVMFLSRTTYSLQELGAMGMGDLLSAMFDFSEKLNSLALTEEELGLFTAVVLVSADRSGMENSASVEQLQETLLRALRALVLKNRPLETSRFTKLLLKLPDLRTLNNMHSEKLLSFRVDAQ
Rev-erbA confirm: confirmation of modulators of human Rev-erb alpha DNA binding; activation, % at 25 µM; hit rate 61% among 3,000; shares compounds with NR1D1 modulator; Rev-erb alpha FITC-DNA binding, fluorescence polarization, 90 min;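 active = activation at or above a set limit, or at least 3 SD above the negative control mean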
RORg DNA counter: affects RORgamma DNA binding in a Rev-erb alpha counter-screen; purified RORgamma protein-FITC-DNA binding, fluorescence polarization; hit rate 8% among 910; IC50, µM; shares compounds with NR1D1 modulator;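 active = Compounds whose fitted half-maximal concentration for disrupting protein-DNA binding is below 10 micromolar; the record names Rev-erb in its text, so the target is in doubt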
Hits are given with their value; n = inactive; x = no result given; ! = repeats disagree. In the library only some 1.5% were active in any assay of this set; here they are far more common.

SMILES	HNF4A DNA FP	aDG glyco act	CSN deneddyl inh	NR1D1 modulator	Rev-erbA confirm	others
CC(C)c1ccc(S(=O)(=O)c2nnn3c2nc(N2CCCCC2)c2ccccc23)cc1	n	n	n	30	29
Cc1nn(C)c(C)c1NC(=O)CSc1nc(Cc2ccccc2)nc2c1cnn2-c1ccccc1	n	n	n	181.1	75.8
COc1cc(NC(=O)C2CCN(c3nnc(-n4cccc4)s3)CC2)cc(OC)c1	x	x	x	n	x
Cc1ccccc1C(=O)NN1C(=O)CSC1=S	n	n	n	n	x
O=C(NCc1ccco1)c1ccc(Cn2c(=O)c3ccccc3n(Cc3cccc(F)c3)c2=O)cc1	n	n	n	53	37	RORg DNA counter=n
CCc1ccc(CCNC(=O)OC2CC3CC2[C@H]2CCCCN2[C@H]3C)cc1 (stereo partly drawn)	x	x	x	n	x
COc1cccc(Nc2nc(-c3ccccc3O)nc3ccccc23)c1	n	n	n	155.5	96.2	RORg DNA counter=n
COC(=O)c1ccc(C(=O)OC)c(NC(=O)N2c3ccccc3Sc3ccccc32)c1	n	n	n	26.2	47.5	RORg DNA counter=n
CCc1ccccc1NC(=O)CN1C(=O)C2CCCN2c2ncc(Cl)cc21 (stereo not drawn)	n	n	n	n	x
O=C(NC1CCC1)c1ccc(C#CC2CC2)c[n+]1[O-]	x	x	x	n	x
CCN(CC)c1ccc(/C=C(\C#N)C(N)=S)cc1	n	n	n	76	64	RORg DNA counter=n
COc1ccc(/C=N\NC(=O)c2ccccc2[N+](=O)[O-])cc1COc1c(F)c(F)c(F)c(F)c1F	n	n	n	19.8	n
O=C(NCCCN1CCOCC1)NC1CCCCC1	n	n	n	n	x
Cc1ccc(C)c(OCc2nnc(NC(=O)c3ccc4c(c3)OCO4)s2)c1	n	n	n	30	n
COc1ccc(Cl)cc1NC(=O)c1[nH]c(C)c(C(C)=O)c1C	n	n	n	30.6	35.0	RORg DNA counter=n
COc1ccc(C2Nc3ccc(Br)cc3C(c3ccccc3)N2CC(=O)O)cc1 (stereo not drawn)	n	n	n	17.7	n
COc1ccccc1OC(C)C(=O)Nc1nc(-c2ccc(S(=O)(=O)N3CCOCC3)cc2)cs1 (stereo not drawn)	n	n	n	n	x
CCc1ccc(-c2cc(C)no2)cc1S(=O)(=O)N1CCN(c2ccc(C(C)=O)cc2)CC1	n	n	n	27	18
COc1ccccc1C(=O)Nc1nc(-c2ccc(S(=O)(=O)N3CCOCC3)cc2)cs1	n	n	n	43	29
CCOC(=O)C1CCN(c2ncnc3c2cnn3-c2ccccc2)CC1	n	n	n	n	x
Cc1onc(-c2ccccc2)c1C(=O)Nc1cc(C(F)(F)F)ccc1N1CCOCC1	n	n	n	22.1	32.7
O=C(Nc1ccc(F)cc1)c1cc(-c2ccncc2)nc2c(Cl)cccc12	n	n	n	24	n
COC(=O)[C@]12C[C@H](CC(=O)NCc3ccc(C)o3)C(=O)N(CCC3=CCCCC3)C1=C[C@H](C(C)C)O[C@@H]2C1CC1	x	x	x	n	x
COc1ccc2nc(SCC(=O)NC3CCCC3)c(C)cc2c1	n	n	n	28.7	32.3	RORg DNA counter=n
C=CCN(CC#Cc1ccccc1)Cc1ccc2c(c1)OCO2	x	x	x	n	x
SMILES	HNF4A DNA FP	aDG glyco act	CSN deneddyl inh	NR1D1 modulator	Rev-erbA confirm	others
CCOC(=O)c1nn(-c2ccccc2)c(=O)cc1OCC(=O)Nc1cc(C)ccc1OC	n	n	n	48	n
CCC(=O)O[C@H]1CCC2C3CCc4cc(O)ccc4C3CC[C@@]21C (stereo partly drawn)	x	x	x	n	x
CCOC(=O)/C(C#N)=C\C=C1C=CN(C)C=C1	n	n	n	30.9	28.3
CCOC(=O)c1sc(NC(=O)c2ccc(Cl)s2)cc1C	n	n	n	16	12
CC(C)N1CCCCC(NC(=O)c2cccc(F)c2)C1=O (stereo not drawn)	x	x	x	n	x
C=C(C)[C@@H]1CC=C(C)CC1	x	x	x	n	x
Fc1cccc(Cn2ccc3ccc(-c4ccc5ccn(Cc6ccccc6)c5c4)cc32)c1	x	x	x	n	x
COC(=O)[C@]12C[C@H](CC(=O)NCCC(C)C)C(=O)N(CCc3ccc(OC)c(OC)c3)C1=C[C@H](C(C)C)O[C@@H]2C1CC1	x	x	x	n	x
COc1ccc(C(=O)Nc2ccc(NC(=O)c3cccc(OC)c3)cn2)cc1	n	n	n	18	n
Nn1c(SCC(=O)Nc2ccc(F)cc2F)nnc1C1CCCCC1	n	n	n	n	x
CC(C)C[C@@H]1COc2cc(Br)ccc2S(=O)(=O)N1Cc1cn(Cc2ccc(Br)cc2)nn1	x	x	x	n	x
CC1CN(C(=O)N2c3ccccc3Sc3ccccc32)C(C)CC1=O (stereo not drawn)	n	n	n	43.8	60.4
Cc1ccc(C(=O)OCC(=O)N(C)c2ccccc2)c(C)c1	n	n	n	n	x
CCCCN(CCCC)Cc1cc(=O)oc2cc(C)cc(C)c12	n	n	n	19	n
CCc1nonc1NC(=O)c1oc2ccccc2c1C	n	n	n	n	x
Cn1c(/C(C#N)=C(\O)COc2ccc3ccccc3c2)nc2ccccc21	n	n	n	23	n
Cc1cc(CNC(=O)COc2ccc(F)cc2F)c2ccccc2n1	n	n	n	n	x
COC(=O)C1CN(Cc2ccc(C)cc2)CCS(=O)(=O)N1Cc1cn(Cc2ccccc2)nn1 (stereo not drawn)	x	x	x	n	x
Cc1cc(=O)n2c(sc3ccccc32)c1C#N	n	n	n	39	21
CCC(=O)Nc1cc(-c2nn(C)c(=O)c3ccccc23)ccc1OC	n	n	n	n	x
COc1ccc(-c2cc(C3CC3)nc(SCC(=O)c3cccs3)c2C#N)cc1	n	n	n	87.8	109.9	RORg DNA counter=n
COC(=O)c1cccc(Cn2ccc3ccc(-c4ccc5ccn(C(=O)c6ccccc6OC)c5c4)cc32)c1	x	x	x	34.1	58.0	RORg DNA counter=n
O=C(O)C1=C(CSc2nnnn2CS(=O)(=O)O)CS[C@@H]2[C@@H](NC(=O)[C@H](O)c3ccccc3)C(=O)N12	x	x	x	n	x
COC(=O)c1cccc(Cn2ccc3ccc(-c4ccc5ccn(C(=O)c6cccc(OC)c6)c5c4)cc32)c1	x	x	x	38.6	53.9	RORg DNA counter=n
COc1ccc(CC(=O)OCc2cc3ccc(C)cc3[nH]c2=O)cc1	n	n	n	34	31
O=C(Nc1nnc(C2CCCCC2)s1)c1ccc(Br)s1	n	n	n	95.4	81.7	RORg DNA counter=n
CC1(Cc2ccccc2OC(F)(F)F)C(=O)Nc2ccc(OC(F)(F)F)cc21 (stereo not drawn)	n	n	n	73	94	RORg DNA counter=n
O=C(CN1C(=O)C2CCCN2c2ncc(Cl)cc21)NCc1ccc2c(c1)OCO2 (stereo not drawn)	n	n	n	46.2	36.1
COC(=O)C1=C(O)/C(=C\c2ccc(CNS(=O)(=O)c3ccc(Cl)cc3)o2)N=C1C	n	n	n	n	x
